# Legend:
# Salmonella typhimurium = experiment: Antibacterial activity against Salmonella Typhimurium ATCC 1639 after 18 hrs by agar dilution method; type: functional, Salmonella enterica subsp. enterica serovar Typhimurium; conditions: Salmonella enterica, ATCC 1639, 18 h
# In short: (§1)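 Agar dilution on Mueller Hinton agar; inoculum about 10^6 CFU/mL applied to plates with twofold serial dilutions of compound in distilled water, 0.01 to 100 μg/mL; 37 °C, 18 h. DMSO-supplemented medium at matching dilution run as solvent control. MIC = lowest concentration giving no visible growth on the plate.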
# Escherichia coli = experiment: Antibacterial activity against Escherichia coli ATCC 8739 after 18 hrs by agar dilution method; type: functional; conditions: ATCC 8739, 18 h; in short: as §1
# Pseudomonas aeruginosa = experiment: Antibacterial activity against Pseudomonas aeruginosa ATCC 9027 after 18 hrs by agar dilution method; conditions: ATCC 9027, 18 h
# [1] = system: Staphylococcus epidermidis; experiment: Antibacterial activity against Staphylococcus epidermidis ATCC 12229 after 18 hrs by agar dilution method; type: functional; conditions: ATCC 12229, 18 h; in short: as §1
# Staphylococcus aureus [2] = experiment: Antibacterial activity against Staphylococcus aureus ATCC 29737 after 18 hrs by agar dilution method; type: functional; conditions: ATCC 29737, 18 h; in short: as §1
# [3] = Cytotoxicity against mouse NIH/3T3 cells after 24 hrs by MTT assay; type: cell-based; conditions: NIH3T3, 24 h
# In short: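 NIH/3T3 normal mouse fibroblasts exposed to compounds for 24 h; viability read by MTT colorimetric assay.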
# Staphylococcus aureus [4] = experiment: Antibacterial activity against methicillin-resistant Staphylococcus aureus isolate 1 after 18 hrs by agar dilution method; type: functional; conditions: isolate 1, 18 h
# In short: (§2)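 Agar dilution on Mueller Hinton agar. Inoculum about 10^6 CFU/mL applied to plates holding two-fold serial dilutions of compound in distilled water, 0.01 to 100 μg/mL. Incubated 37 °C for 18 h. DMSO solvent control included. MIC taken as the lowest concentration giving no visible growth on the plate.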
# Staphylococcus aureus [5] = experiment: Antibacterial activity against methicillin-resistant Staphylococcus aureus isolate 2 after 18 hrs by agar dilution method; type: functional; conditions: isolate 2, 18 h; in short: as §2
smiles,measurement,setting,value
O=C1OC(Cn2sccc2=O)CN1c1ccc(N2CCOCC2)c(F)c1 (configuration not stated),MIC,Salmonella typhimurium,12.5 µg/mL
same,MIC,Escherichia coli,25 µg/mL
same,MIC,Pseudomonas aeruginosa,12.5 µg/mL
same,MIC,[1],12.5 µg/mL
same,MIC,Staphylococcus aureus [2],6 µg/mL
O=c1cc(Cl)sn1-c1ccc(F)cc1,MIC,Salmonella typhimurium,6 µg/mL
same,MIC,Escherichia coli,6 µg/mL
same,MIC,Pseudomonas aeruginosa,12.5 µg/mL
same,MIC,[1],3 µg/mL
same,MIC,Staphylococcus aureus [2],3 µg/mL
O=C1OC(Cn2sccc2=O)CN1c1ccccc1 (configuration not stated),IC50,[3],162 µg/mL
same,MIC,Salmonella typhimurium,0.01 µg/mL
same,MIC,Escherichia coli,0.01 µg/mL
same,MIC,Pseudomonas aeruginosa,0.01 µg/mL
same,MIC,Staphylococcus aureus [4],6 µg/mL
same,MIC,[1],0.75 µg/mL
same,MIC,Staphylococcus aureus [5],10 µg/mL
same,MIC,Staphylococcus aureus [2],0.75 µg/mL
CC(=O)c1ccc(-n2sccc2=O)cc1,MIC,Salmonella typhimurium,12.5 µg/mL
same,MIC,Escherichia coli,12.5 µg/mL
same,MIC,Pseudomonas aeruginosa,12.5 µg/mL
same,MIC,[1],12.5 µg/mL
same,MIC,Staphylococcus aureus [2],12.5 µg/mL
O=C1OC(Cn2sccc2=O)CN1c1ccc(F)cc1 (configuration not stated),IC50,[3],174 µg/mL
same,MIC,Salmonella typhimurium,0.75 µg/mL
same,MIC,Escherichia coli,0.75 µg/mL
same,MIC,Pseudomonas aeruginosa,0.75 µg/mL
same,MIC,Staphylococcus aureus [4],10 µg/mL
same,MIC,[1],1.5 µg/mL
same,MIC,Staphylococcus aureus [5],12.5 µg/mL
same,MIC,Staphylococcus aureus [2],0.75 µg/mL
COc1ccc(-n2sc(Cl)cc2=O)cc1,MIC,Salmonella typhimurium,1.5 µg/mL
same,MIC,Escherichia coli,1.5 µg/mL
same,MIC,Pseudomonas aeruginosa,0.01 µg/mL
same,MIC,[1],0.25 µg/mL
same,MIC,Staphylococcus aureus [2],1.5 µg/mL
O=c1ccsn1-c1ccc(C(F)(F)F)cc1,MIC,Salmonella typhimurium,25 µg/mL
same,MIC,Escherichia coli,25 µg/mL
same,MIC,Pseudomonas aeruginosa,25 µg/mL
same,MIC,[1],0.25 µg/mL
same,MIC,Staphylococcus aureus [2],25 µg/mL
COc1ccc(N2CC(Cn3sccc3=O)OC2=O)cc1 (configuration not stated),MIC,Salmonella typhimurium,100 µg/mL
same,MIC,Escherichia coli,100 µg/mL
same,MIC,Pseudomonas aeruginosa,100 µg/mL
same,MIC,[1],50 µg/mL
same,MIC,Staphylococcus aureus [2],50 µg/mL
O=C1OC(Cn2sccc2=O)CN1c1ccc(Cl)cc1 (configuration not stated),IC50,[3],194 µg/mL
same,MIC,Salmonella typhimurium,12.5 µg/mL
same,MIC,Escherichia coli,12.5 µg/mL
same,MIC,Pseudomonas aeruginosa,25 µg/mL
same,MIC,Staphylococcus aureus [4],12.5 µg/mL
same,MIC,[1],1.5 µg/mL
same,MIC,Staphylococcus aureus [5],12.5 µg/mL
same,MIC,Staphylococcus aureus [2],1.5 µg/mL
COc1ccc(-n2sccc2=O)cc1,MIC,Salmonella typhimurium,12.5 µg/mL
same,MIC,Escherichia coli,25 µg/mL
same,MIC,Pseudomonas aeruginosa,25 µg/mL
same,MIC,[1],3 µg/mL
same,MIC,Staphylococcus aureus [2],10 µg/mL
CC(=O)c1ccc(-n2sc(Cl)cc2=O)cc1,MIC,Salmonella typhimurium,25 µg/mL
same,MIC,Escherichia coli,12.5 µg/mL
same,MIC,Pseudomonas aeruginosa,12.5 µg/mL
same,MIC,[1],12.5 µg/mL
same,MIC,Staphylococcus aureus [2],12.5 µg/mL
Cc1ccc(-n2sc(Cl)cc2=O)cc1,MIC,Salmonella typhimurium,5 µg/mL
same,MIC,Escherichia coli,5 µg/mL
same,MIC,Pseudomonas aeruginosa,0.01 µg/mL
same,MIC,[1],0.5 µg/mL
same,MIC,Staphylococcus aureus [2],5 µg/mL
Cc1ccc(N2CC(Cn3sccc3=O)OC2=O)cc1 (configuration not stated),MIC,Salmonella typhimurium,25 µg/mL
same,MIC,Escherichia coli,25 µg/mL
same,MIC,Pseudomonas aeruginosa,25 µg/mL
same,MIC,[1],25 µg/mL
same,MIC,Staphylococcus aureus [2],25 µg/mL
O=c1ccsn1-c1cccc(Cl)c1,MIC,Salmonella typhimurium,25 µg/mL
same,MIC,Escherichia coli,25 µg/mL
same,MIC,Pseudomonas aeruginosa,25 µg/mL
same,MIC,[1],12.5 µg/mL
same,MIC,Staphylococcus aureus [2],10 µg/mL
O=c1ccsn1Cc1ccccc1,MIC,Salmonella typhimurium,12.5 µg/mL
same,MIC,Escherichia coli,12.5 µg/mL
same,MIC,Pseudomonas aeruginosa,12.5 µg/mL
same,MIC,[1],6 µg/mL
same,MIC,Staphylococcus aureus [2],12.5 µg/mL
O=c1cc(Cl)sn1Cc1ccccc1,MIC,Salmonella typhimurium,12.5 µg/mL
same,MIC,Escherichia coli,0.5 µg/mL
same,MIC,Pseudomonas aeruginosa,25 µg/mL
same,MIC,[1],0.5 µg/mL
same,MIC,Staphylococcus aureus [2],0.5 µg/mL
O=c1cc(Cl)sn1-c1cccc(Cl)c1,MIC,Salmonella typhimurium,12.5 µg/mL
same,MIC,Escherichia coli,12.5 µg/mL
same,MIC,Pseudomonas aeruginosa,12.5 µg/mL
same,MIC,[1],10 µg/mL
same,MIC,Staphylococcus aureus [2],6 µg/mL
O=c1ccsn1-c1cccc(F)c1,MIC,Salmonella typhimurium,12.5 µg/mL
same,MIC,Escherichia coli,12.5 µg/mL
same,MIC,Pseudomonas aeruginosa,12.5 µg/mL
same,MIC,[1],3.25 µg/mL
same,MIC,Staphylococcus aureus [2],6 µg/mL
O=c1ccsn1-c1ccc(Cl)cc1,MIC,Salmonella typhimurium,10 µg/mL
same,MIC,Escherichia coli,10 µg/mL
same,MIC,Pseudomonas aeruginosa,10 µg/mL
same,MIC,[1],1.5 µg/mL
same,MIC,Staphylococcus aureus [2],3 µg/mL
O=c1cc(Cl)sn1-c1ccc(Cl)cc1,MIC,Salmonella typhimurium,0.3 µg/mL
same,MIC,Escherichia coli,0.3 µg/mL
same,MIC,Pseudomonas aeruginosa,0.6 µg/mL
same,MIC,[1],0.1 µg/mL
same,MIC,Staphylococcus aureus [2],0.1 µg/mL
O=c1cc(Cl)sn1-c1ccc(N2CCOCC2)c(F)c1,MIC,Salmonella typhimurium,25 µg/mL
same,MIC,Escherichia coli,25 µg/mL
same,MIC,Pseudomonas aeruginosa,12.5 µg/mL
same,MIC,[1],10 µg/mL
same,MIC,Staphylococcus aureus [2],10 µg/mL
CC(=O)c1ccc(N2CC(Cn3sccc3=O)OC2=O)cc1 (configuration not stated),MIC,Salmonella typhimurium,50 µg/mL
same,MIC,Escherichia coli,50 µg/mL
same,MIC,Pseudomonas aeruginosa,100 µg/mL
same,MIC,[1],25 µg/mL
same,MIC,Staphylococcus aureus [2],12.5 µg/mL
O=C1OC(Cn2sccc2=O)CN1c1cccc(Cl)c1 (configuration not stated),MIC,Salmonella typhimurium,12.5 µg/mL
same,MIC,Escherichia coli,12.5 µg/mL
same,MIC,Pseudomonas aeruginosa,12.5 µg/mL
same,MIC,[1],12.5 µg/mL
same,MIC,Staphylococcus aureus [2],12.5 µg/mL
O=c1cc(Cl)sn1-c1ccccc1,MIC,Salmonella typhimurium,0.3 µg/mL
same,MIC,Escherichia coli,0.6 µg/mL
same,MIC,Pseudomonas aeruginosa,1.25 µg/mL
same,MIC,[1],0.3 µg/mL
same,MIC,Staphylococcus aureus [2],50 µg/mL
O=C1OC(Cn2sccc2=O)CN1c1ccc(C(F)(F)F)cc1 (configuration not stated),MIC,Salmonella typhimurium,100 µg/mL
same,MIC,Escherichia coli,100 µg/mL
same,MIC,Pseudomonas aeruginosa,100 µg/mL
same,MIC,[1],100 µg/mL
same,MIC,Staphylococcus aureus [2],50 µg/mL
O=C1OC(Cn2sccc2=O)CN1Cc1ccccc1 (configuration not stated),IC50,[3],273 µg/mL
same,MIC,Salmonella typhimurium,12.5 µg/mL
same,MIC,Escherichia coli,12.5 µg/mL
same,MIC,Pseudomonas aeruginosa,12.5 µg/mL
same,MIC,Staphylococcus aureus [4],8 µg/mL
same,MIC,[1],0.5 µg/mL
same,MIC,Staphylococcus aureus [5],12.5 µg/mL
same,MIC,Staphylococcus aureus [2],0.5 µg/mL
O=c1ccsn1-c1ccc(F)cc1,MIC,Salmonella typhimurium,12.5 µg/mL
same,MIC,Escherichia coli,6 µg/mL
same,MIC,Pseudomonas aeruginosa,12.5 µg/mL
same,MIC,[1],3 µg/mL
same,MIC,Staphylococcus aureus [2],1.5 µg/mL
O=c1cc(Cl)sn1-c1ccc(C(F)(F)F)cc1,MIC,Salmonella typhimurium,12.5 µg/mL
same,MIC,Escherichia coli,25 µg/mL
same,MIC,Pseudomonas aeruginosa,0.1 µg/mL
same,MIC,[1],5 µg/mL
same,MIC,Staphylococcus aureus [2],5 µg/mL
O=c1ccsn1-c1ccc(N2CCOCC2)c(F)c1,MIC,Salmonella typhimurium,25 µg/mL
same,MIC,Escherichia coli,25 µg/mL
same,MIC,Pseudomonas aeruginosa,25 µg/mL
same,MIC,[1],10 µg/mL
same,MIC,Staphylococcus aureus [2],12.5 µg/mL
Cc1ccc(-n2sccc2=O)cc1,MIC,Salmonella typhimurium,25 µg/mL
same,MIC,Escherichia coli,25 µg/mL
same,MIC,Pseudomonas aeruginosa,25 µg/mL
same,MIC,[1],2 µg/mL
same,MIC,Staphylococcus aureus [2],25 µg/mL
O=C1OC(Cn2sccc2=O)CN1c1cccc(F)c1 (configuration not stated),MIC,Salmonella typhimurium,100 µg/mL
same,MIC,Escherichia coli,100 µg/mL
same,MIC,Pseudomonas aeruginosa,100 µg/mL
same,MIC,[1],100 µg/mL
same,MIC,Staphylococcus aureus [2],50 µg/mL
O=c1ccsn1-c1ccccc1,MIC,Salmonella typhimurium,25 µg/mL
same,MIC,Escherichia coli,12.5 µg/mL
same,MIC,Pseudomonas aeruginosa,12.5 µg/mL
same,MIC,[1],3.25 µg/mL
same,MIC,Staphylococcus aureus [2],3.25 µg/mL
O=C(O)c1cn(C2CC2)c2cc(N3CCNCC3)c(F)cc2c1=O [CIPROFLOXACIN],MIC,Salmonella typhimurium,0.01 µg/mL
same,MIC,Pseudomonas aeruginosa,0.01 µg/mL
same,MIC,[1],1 µg/mL
same,MIC,Staphylococcus aureus [2],0.5 µg/mL
CC(=O)NC[C@H]1CN(c2ccc(N3CCOCC3)c(F)c2)C(=O)O1 [LINEZOLID],IC50,[3],465 µg/mL
same,MIC,Salmonella typhimurium,> 100 µg/mL
same,MIC,Escherichia coli,> 100 µg/mL
same,MIC,Pseudomonas aeruginosa,> 100 µg/mL
same,MIC,Staphylococcus aureus [4],2 µg/mL
same,MIC,[1],0.03 µg/mL
CN[C@H](CC(C)C)C(=O)N[C@H]1C(=O)N[C@@H](CC(N)=O)C(=O)N[C@H]2C(=O)N[C@H]3C(=O)N[C@H](C(=O)N[C@H](C(=O)O)c4cc(O)cc(O)c4-c4cc3ccc4O)[C@H](O)c3ccc(c(Cl)c3)Oc3cc2cc(c3O[C@@H]2O[C@H](CO)[C@@H](O)[C@H](O)[C@H]2O[C@H]2C[C@](C)(N)[C@H](O)[C@H](C)O2)Oc2ccc(cc2Cl)[C@H]1O [VANCOMYCIN],MIC,Salmonella typhimurium,> 100 µg/mL
same,MIC,Escherichia coli,> 100 µg/mL
same,MIC,Pseudomonas aeruginosa,> 100 µg/mL
same,MIC,[1],0.75 µg/mL
same,MIC,Staphylococcus aureus [2],0.75 µg/mL

# From ChEMBL document CHEMBL1154609, “Synthesis and antibacterial activity of isothiazolyl oxazolidinones and analogous 3(2H)-isothiazolones” (Eur J Med Chem, 2010)
